From PMC9173812 (Proceedings of the National Academy of Sciences of the …, 2022)

Experiments:
[1] = biological target: T1, 5-HT7R (Homo sapiens, UniProt P34969); type: cell-based; conditions: 10 µM ligand, 2 to 60 min, Western blot
How it was run: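 HEK-293 cells stably expressing h5-HT7R were exposed to 10 µM ligand for 2 to 60 min, or to rising concentrations for 7 min. Lysates were run on 10% SDS-PAGE, transferred to PVDF and blocked in 5% milk in TBS-T (pH 7.4), then probed for phospho-ERK1/2. Bands were quantified by densitometry; three independent experiments, mean ± SEM.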

[2] = system: thermal nociception; assay: Tail immersion test; type: in vivo; conditions: 5 mg/kg s.c.
How it was run: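 Male mice (8–14 wk; C57BL/6 or 5-HT7R−/− on C57BL/6 background) received test compound 5 mg/kg by tail s.c. injection. Vehicle was 20% DMSO and 5% Tween 80 in PBS. Some groups were also given 5-HT7R antagonist 5 mg/kg i.p. Tail immersion latency in 50 ± 2 °C water was measured 10 min (T0) and 40 min (T30) post-injection.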

[3] = Pharmacokinetic study in plasma and brain; type: in vivo; conditions: 5 mg/kg s.c., C57BL/6 mice
[4] = biological target: T1, 5-HT7R; assay: cAMP accumulation; type: cell-based; conditions: ligand alone
[5] = biological target: T1, 5-HT7R; type: cell-based
How it was run: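 HEK-293 cells stably expressing h5-HT7R, grown in DMEM with 10% dialyzed FCS and penicillin/streptomycin. Cells were preincubated with a 5-HT7R antagonist (10 µM, 10 min) or the PKA inhibitor H89 before 10 µM ligand. Lysates were read by AlphaScreen SureFire p-ERK1/2 and p-c-SRC kits, or by Western blot with densitometry. Three independent experiments; mean ± SEM.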

[6] = system: formalin-induced hindpaw licking; assay: Formalin test; type: in vivo; conditions: rats, Serodolin 10 mg/kg s.c., morphine 4 mg/kg s.c.
[7] = pretreatment, Serodolin 10 µM 7 min, AlphaScreen

T1 sequence (P34969 1-432): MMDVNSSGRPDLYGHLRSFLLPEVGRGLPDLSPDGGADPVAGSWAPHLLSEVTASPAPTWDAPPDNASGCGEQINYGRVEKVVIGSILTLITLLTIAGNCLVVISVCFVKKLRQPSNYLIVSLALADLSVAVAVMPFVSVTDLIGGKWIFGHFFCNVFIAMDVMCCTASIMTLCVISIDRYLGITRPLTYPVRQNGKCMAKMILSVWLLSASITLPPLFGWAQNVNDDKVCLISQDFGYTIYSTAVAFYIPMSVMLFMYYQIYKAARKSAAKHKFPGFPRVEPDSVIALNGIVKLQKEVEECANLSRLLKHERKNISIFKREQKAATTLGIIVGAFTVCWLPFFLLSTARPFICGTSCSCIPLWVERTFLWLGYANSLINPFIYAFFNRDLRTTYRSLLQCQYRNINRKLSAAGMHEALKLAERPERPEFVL

**Q.** Which “induction of ERK phosphorylation” value [1] does the source give for `O=C1Nc2cccc3c2C1(CCCCN1CC=C(c2ccccc2)CC1)CCC3` (stereo not shown) [DR4004] here?
**A.** Its value is “none of them were able to induce ERK activation”.

**Q.** For `Cc1nn(C)c(C)c1-c1cccc(CCN(C)C)c1` [E55888], which “antinociceptive effect in 5-HT7R KO mice” value [2] is on record?
**A.** The value was “did not exert any antinociceptive effect”.

**Q.** And the “time after which compound is eliminated / undetectable in plasma and brain” value [3]?
**A.** Its value is 120 min.

**Q.** What about the “maximum of detection in brain” value ([3]; brain) of the same compound?
**A.** The value was 1.4 ± 0.2 µg/mL.

**Q.** What about the “maximum of detection in plasma” value ([3]; plasma) of the same compound?
**A.** The value was 6.1 ± 0.5 µg/mL.

**Q.** What about the “effect on cAMP when tested alone” value [4] of the same compound?
**A.** The value was “induced a concentration-dependent accumulation of cAMP”.

**Q.** What about the “induction of ERK phosphorylation” value [1] of the same compound?
**A.** The value was “induce ERK phosphorylation”.

**Q.** And the “phosphorylation of c-SRC kinase at Tyr416” value ([5]; 10 µM, 7 min, Western blot)?
**A.** The value was “could not be observed after 5-CT or E55888 stimulation”.

**Q.** What does the source list for `CC(C)(C)n1nc(-c2ccc(Cl)cc2)c2c(N)ncnc21` [PP2]?
**A.** block of Serodolin-induced ERK phosphorylation [5, 7]: 99%; block of Serodolin-induced c-SRC phosphorylation [5, 7]: 100%

**Q.** For `Nc1ncnc2c1cnn2-c1ccccc1` [PP3], which “effect on Serodolin-induced ERK and c-SRC phosphorylation” value ([5]; pretreatment, AlphaScreen) is on record?
**A.** The value was “inactive”.

**Q.** For `CN1CC[C@]23c4c5ccc(O)c4O[C@H]2[C@@H](O)C=C[C@H]3[C@H]1C5` [morphine], which “inhibitory effect on licking, early phase (vs vehicle-treated group)” value ([6]; 0 to 5 min, not significant) is on record?
**A.** The value was −57%.

**Q.** What about the “inhibition of licking, late phase (vs vehicle-treated group)” value ([6]; 17 to 27 min) of the same compound?
**A.** The value was −64%.
